Assay [1] has as its target Alpha-glucosidase MAL12 (Saccharomyces cerevisiae S288c, UniProt P53341). Nature of the assay: Inhibition of yeast alpha-glucosidase MAL12 assessed as inhibition of p-nitrophenol release by spectrophotometry. The essentials: (§1)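 Yeast maltase activity was followed by p-nitrophenol release from p-nitrophenyl-α-D-glucopyranoside at 405 nm. IC50 was defined as the concentration giving 50% inhibition under assay conditions. Acarbose was tested in the same assay, and the ratio was taken as acarbose IC50 over compound IC50.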

The target of assay [2] is Alpha-glucosidase MAL12 (Saccharomyces cerevisiae S288c) (UniProt P53341). Description: Inhibition of yeast alpha-glucosidase MAL12 assessed as inhibition of p-nitrophenol release at 500 uM by spectrophotometry relative to control. The essentials:
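Baker's yeast maltase, with p-nitrophenyl-α-D-glucopyranoside as substrate. Released p-nitrophenol was read at 405 nm. Compounds were screened at a fixed 500 μM, and activity was expressed as percent inhibition relative to a no-inhibitor control assay. Acarbose served as comparator.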

Assay [3] concerns Rattus norvegicus. Nature of the assay: Hypoglycemic activity in maltose-fed Wistar rat assessed as reduction in postprandial blood glucose level at 50 mg/kg, po administered 5 mins before maltose challenge measured after 30 mins of maltose infusion.
Assay [4] has as its system Rattus norvegicus. Nature of the assay: Hypoglycemic activity in maltose-fed Wistar rat assessed as reduction in postprandial blood glucose level at 50 mg/kg, po administered 5 mins before maltose challenge measured after 60 mins of maltose infusion.
In assay [5] the target is Alpha-glucosidase MAL12 (Saccharomyces cerevisiae S288c) (UniProt P53341). Nature of the assay: Ratio of acarbose IC50 to compound IC50 for yeast alpha-glucosidase MAL12. The essentials:
as §1

Structures are written as SMILES. Activity calls are given as the source filed them.

Sequence of Alpha-glucosidase MAL12 (P53341 whole entry): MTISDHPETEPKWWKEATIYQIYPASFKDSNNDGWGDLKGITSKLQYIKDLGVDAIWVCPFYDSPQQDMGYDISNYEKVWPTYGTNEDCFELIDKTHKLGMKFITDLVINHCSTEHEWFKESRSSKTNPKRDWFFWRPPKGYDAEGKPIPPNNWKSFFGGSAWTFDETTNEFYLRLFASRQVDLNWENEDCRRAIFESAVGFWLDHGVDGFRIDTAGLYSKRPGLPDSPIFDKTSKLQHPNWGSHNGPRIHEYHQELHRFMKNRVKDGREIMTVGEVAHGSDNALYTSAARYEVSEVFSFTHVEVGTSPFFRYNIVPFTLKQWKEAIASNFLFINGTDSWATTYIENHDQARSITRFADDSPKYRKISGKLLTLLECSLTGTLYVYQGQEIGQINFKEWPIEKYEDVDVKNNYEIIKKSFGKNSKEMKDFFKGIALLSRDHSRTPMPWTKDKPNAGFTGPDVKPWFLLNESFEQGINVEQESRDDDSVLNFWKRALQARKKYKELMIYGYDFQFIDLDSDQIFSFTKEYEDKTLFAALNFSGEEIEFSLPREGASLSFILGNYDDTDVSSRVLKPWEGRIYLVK
Sequence of Alpha-glucosidase MAL12 (Saccharomyces cerevisiae S288c) (P53341 whole entry): as above

With `CO[C@@H]1O[C@H](Cn2cc(COC3CCCCO3)nn2)[C@H]2OC(C)(C)O[C@@H]12` (some centres not stated), in assay [1], the half-inhibitory concentration (IC50) worked out at 24.7 µM. Also, the inhibition in assay [2] stood at 79.5%. As to `CC1(C)O[C@H]2[C@@H](O1)[C@@H](Cn1cc(-c3ccccc3)nn1)O[C@@H]1OC(C)(C)O[C@@H]12`, the inhibition in assay [2] came out at 99.4%.

`CC1(C)O[C@H]2O[C@H](Cn3cc(C4=CCCCC4)nn3)[C@H](O)[C@H]2O1`: the inhibition in assay [2] is 33.3%.

Consider `CO[C@@H]1O[C@H](Cn2cc(CCCCl)nn2)[C@H]2OC(C)(C)O[C@@H]12`, for which the inhibition in assay [2] is 99.5%.

As for `CO[C@@H]1O[C@H](Cn2cc(COc3ccccc3)nn2)[C@H]2OC(C)(C)O[C@@H]12`, the result in assay [3] and in assay [4] was Active. Besides, the IC50 in assay [1] was 5.7 µM. Also, in assay [5], the Ratio IC50 came to 20. In addition, the inhibition in assay [2] was 98.4%. Take `CCCc1cn(C[C@H]2O[C@@H](OC)[C@@H]3OC(C)(C)O[C@@H]32)nn1`: the inhibition in assay [2] came out at 44.9%.

Take `CC1(C)O[C@H]2O[C@H](Cn3cc(-c4ccccc4)nn3)[C@H](O)[C@H]2O1`: the inhibition in assay [2] was 87.9%.

For the molecule `CO[C@@H]1O[C@H](Cn2cc(-c3ccccc3)nn2)[C@H]2OC(C)(C)O[C@@H]12`, the outcome in assay [3] and in assay [4] was Active. In assay [1], the IC50 came to 14.9 µM. Also, the inhibition in assay [2] amounted to 94.4%. In the case of `CCOC(=O)c1cn(C[C@H]2O[C@@H](OC)[C@@H]3OC(C)(C)O[C@@H]32)nn1`, the IC50 in assay [1] amounted to 15.1 µM. For the same molecule, the inhibition in assay [2] amounted to 98%. Regarding `CO[C@@H]1O[C@H](Cn2cc(C3(O)CCCCC3)nn2)[C@H]2OC(C)(C)O[C@@H]12`, in assay [1], the IC50 stood at 5.2 µM. Moreover, the Ratio IC50 in assay [5] turned out to be 20. Moreover, the inhibition in assay [2] is 98.5%. As for `CO[C@@H]1O[C@H](Cn2cc(CO)nn2)[C@H]2OC(C)(C)O[C@@H]12`, the inhibition in assay [2] is 46.5%.

For `CCC(C)(O)c1cn(C[C@H]2O[C@@H](OC)[C@@H]3OC(C)(C)O[C@@H]32)nn1` (some centres not stated), in assay [2], the inhibition turned out to be 41.1%. On to `CO[C@@H]1O[C@H](Cn2cc(C3=CCCCC3)nn2)[C@H]2OC(C)(C)O[C@@H]12`, for which the IC50 in assay [1] stood at 3.8 µM. The Ratio IC50 in assay [5] turned out to be 25. For the same molecule, the inhibition in assay [2] is 98.1%. As for `CC1(C)O[C@H]2O[C@H]([C@H]3COC(C)(C)O3)[C@@H](n3cc(-c4ccccc4)nn3)[C@H]2O1`, the inhibition in assay [2] came out at 73.1%. As for `C[C@H]1O[C@H](O[C@H]2[C@H](O)[C@@H](O)[C@@H](O[C@H]3[C@H](O)[C@@H](O)C(O)O[C@@H]3CO)O[C@@H]2CO)[C@H](O)[C@@H](O)[C@@H]1N[C@H]1C=C(CO)[C@@H](O)[C@H](O)[C@H]1O` (some centres not stated), the outcome in assay [3] and in assay [4] was Active. In assay [2], the inhibition is 48.1%. Take `CO[C@@H]1O[C@H](Cn2cc(C(C)(C)O)nn2)[C@H]2OC(C)(C)O[C@@H]12`: in assay [2], the inhibition was found to be 60.2%.

As for `CC1(C)O[C@H]2O[C@H](Cn3cc(CO)nn3)[C@H](O)[C@H]2O1`, in assay [2], the inhibition was found to be 68.8%.

A word on the IC50: it is the concentration that gives 50% inhibition. A word on the inhibition: it is the share of the control response that was lost under treatment.

For the origin of these results see ChEMBL document CHEMBL1157621, “Synthesis, biological activity, and molecular modeling studies of 1H-1,2,3-triazole derivatives of carbohydrates as alpha-glucosidases inhibitors” (J Med Chem, 2010).
